Measurements as given in ChEMBL document CHEMBL4017500 (J Med Chem, 2017).
pIC50: −log10 of the molar value. The source made the active and inactive calls. The calls are words filed in the database; no cut-off is given here.

What was measured:
[1] = Inhibition of bacterial MBP-fused NDM1 expressed in Escherichia coli BL21(DE3) ausing fluorocillin as substrate preincubated for 20 mins followed by substrate addition measured at 1 sec time interval for 25 mins by fluorescence assay; set-up: species or system Bacteria
How it was run: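 NDM-1 pre-incubated 20 min with inhibitor (final 100 μM to 1 nM) in 50 mM HEPES pH 7.0 with 2 mM CHAPS. Reaction started with fluorocillin (final 87 nM, below KM), NDM-1 final 25 pM. Fluorescence read at λex/em 495/525 nm, 10 reads over ~25 min.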

[2] = target: Histone deacetylase 1 (Homo sapiens) (UniProt Q13547); test: Inhibition of full length human C-terminal FLAG/His-tagged HDAC1 expressed in baculovirus infected sf9 cells at 10 uM using HDAC substrate 3 preincubated for 5 mins followed by substrate addition measured after 30 mins by fluorescence assay
How it was run: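 Inhibitor pre-incubated 5 min, then HDAC substrate 3 (20 μM) added, 30 min at 37 °C. Developer added for 15 min at room temperature; fluorescence read at ex/em 360/460 nm. Activity relative to no-inhibitor wells, with 200 μM SAHA as 0%. Run in triplicate.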

[3] = target: Carbonic anhydrase 2 (Homo sapiens) (UniProt P00918); test: Inhibition of human carbonic anhydrase 2 at 10 uM using p-nitrophenyl acetate as substrate preincubated for 10 mins followed by substrate addition measured for 15 mins
How it was run: (§1)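 hCAII (100 nM) in 50 mM HEPES pH 8.0 pre-incubated with inhibitor for 10 min at 30 °C. p-Nitrophenyl acetate (500 μM) then added and absorbance at 405 nm followed 15 min. Activity relative to no-inhibitor wells, with 50 μM benzene sulfonamide as 0%. Run in triplicate.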

[4] = target: Macrophage metalloelastase (Homo sapiens) (UniProt P39900); test: Inhibition of human MMP12 (Phe99 to Leu271 residues) expressed in Escherichia coli at 50 to 100 uM using Mca-Pro-LeuGly-Leu-Dpa-Ala-Arg-NH2.AcOH as substrate preincubated for 30 mins followed by substrate addition measured after 20 mins by fluorescence assay relative to control
How it was run: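 Human recombinant MMP-2 (1.16 U/well) or MMP-12 (0.007 U/well) in 50 mM HEPES, 10 mM CaCl2, 0.05% Brij-35, pH 7.5. Enzyme and inhibitor pre-incubated 30 min at 37 °C, then OmniMMP fluorogenic substrate (4 μM) added. Fluorescence rise followed 20 min at ex/em 320/400 nm. Activity relative to no-inhibitor wells, with 200 μM NSA as 0%. Run in triplicate.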

[5] = target: Carbonic anhydrase 2 (Homo sapiens) (UniProt P00918); test: Inhibition of human carbonic anhydrase 2 at 50 to 100 uM using p-nitrophenyl acetate as substrate preincubated for 10 mins followed by substrate addition measured for 15 mins; how it was run: as §1
[6] = Selectivity ratio of compound effect for inhibition of bacterial MBP-fused NDM1 expressed in Escherichia coli BL21(DE3) to compound effect for inhibition of human MMP12 (Phe99 to Leu271 residues) expressed in Escherichia coli
[7] = Fluorescence quenching activity assessed as reduction in tryptophan fluorescence up to 32 uM after 30 mins by luminescence spectrometric method; set-up: scale not given: the % may be the effect or the level left
How it was run: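 NDM-1 (2 μM final) in 50 mM HEPES pH 7.5 with compound at 4–32 μM for 30 min. Excitation 280 nm, emission scanned 300–400 nm, intensity taken at 348 nm. Scaled with buffer as 0% and inhibitor-free enzyme as 100%. Free L-tryptophan (2 μM) run as control.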

Escherichia coli [8] = test: Inhibition of NDM1 in Escherichia coli isolate Ch8.68 assessed as potentiation of imipenem-induced antibacterial activity by measuring imipenem MIC at 100 mg/L after 18 to 20 hrs by broth microdilution assay (reference value: 16 mg/L)
Escherichia coli [9] = test: Inhibition of NDM1 in Escherichia coli isolate Ah8.73 assessed as potentiation of imipenem-induced antibacterial activity by measuring imipenem MIC at 100 mg/L after 18 to 20 hrs by broth microdilution assay (reference value: 16 mg/L)
Escherichia coli [10] = test: Inhibition of NDM1 in Escherichia coli isolate Ah8.75 assessed as potentiation of imipenem-induced antibacterial activity by measuring imipenem MIC at 100 mg/L after 18 to 20 hrs by broth microdilution assay (reference value: 16 mg/L)
Escherichia coli [11] = test: Effect on growth of Escherichia coli isolate Ch8.68 at 100 mg/L after 18 to 20 hrs by broth microdilution assay
How it was run: (§2)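 Mueller-Hinton broth microdilution per CLSI, triplicate. blaNDM-1 clinical isolates grown from OD600 0.1 to 0.224 (~1–2 × 10^8 CFU/mL), diluted 3 μL into 4997 μL MH, and 100 μL added to 100 μL of compound (100 mg/L) alone. Incubated 37 °C for 18–20 h, then scored for growth.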

Escherichia coli [12] = test: Effect on growth of Escherichia coli isolate Ch8.70 at 100 mg/L after 18 to 20 hrs by broth microdilution assay; how it was run: as §2
Escherichia coli [13] = test: Effect on growth of Escherichia coli isolate Ah8.71 at 100 mg/L after 18 to 20 hrs by broth microdilution assay; how it was run: as §2
Escherichia coli [14] = test: Effect on growth of Escherichia coli isolate Ah8.73 at 100 mg/L after 18 to 20 hrs by broth microdilution assay; how it was run: as §2
Klebsiella pneumoniae [15] = test: Effect on growth of Klebsiella pneumoniae isolate Pd1.49 at 100 mg/L after 18 to 20 hrs by broth microdilution assay; how it was run: as §2
Klebsiella pneumoniae [16] = test: Effect on growth of Klebsiella pneumoniae isolate Pd1.54 at 100 mg/L after 18 to 20 hrs by broth microdilution assay; how it was run: as §2
Klebsiella pneumoniae [17] = test: Effect on growth of Klebsiella pneumoniae isolate Pd1.55 at 100 mg/L after 18 to 20 hrs by broth microdilution assay; how it was run: as §2
Klebsiella pneumoniae [18] = test: Effect on growth of Klebsiella pneumoniae isolate Cm1.62 at 100 mg/L after 18 to 20 hrs by broth microdilution assay; how it was run: as §2
HEK293 = test: Cytotoxicity against HEK293 cells assessed as change in morphology up to 400 uM after 4 to 24 hrs by microscopic assay; type: cell-based; conditions: human
How it was run: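 HEK293 cells treated as in the viability assay (4 or 24 h, DMSO vehicle control). Imaged by epifluorescence microscopy at 20X magnification to assess growth and morphology.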

[19] = test system: histone deacetylase 1/6 (Homo sapiens); test: Selectivity ratio of compound effect for inhibition of bacterial MBP-fused NDM1 expressed in Escherichia coli BL21(DE3) to compound effect for inhibition of human histone deacetylases HDAC-1/HDAC-6
[20] = target: Metallo-beta-lactamase type 2 (Serratia marcescens, UniProt P52699); test: Inhibition of Serratia marcescens IMP1 expressed in Escherichia coli BL21(DE3) using fluorocillin as substrate preincubated for 10 mins followed by substrate addition measured after 20 mins by HTS assay
Beta-lactamase VIM-2 = Beta-lactamase VIM-2 (Pseudomonas aeruginosa, UniProt Q9K2N0); test: Inhibition of Pseudomonas aeruginosa VIM2 expressed in Escherichia coli BL21(DE3) using fluorocillin as substrate preincubated for 10 mins followed by substrate addition measured after 20 mins by HTS assay

Sequence of Macrophage metalloelastase (Homo sapiens) (P39900 106-470 limits assumed): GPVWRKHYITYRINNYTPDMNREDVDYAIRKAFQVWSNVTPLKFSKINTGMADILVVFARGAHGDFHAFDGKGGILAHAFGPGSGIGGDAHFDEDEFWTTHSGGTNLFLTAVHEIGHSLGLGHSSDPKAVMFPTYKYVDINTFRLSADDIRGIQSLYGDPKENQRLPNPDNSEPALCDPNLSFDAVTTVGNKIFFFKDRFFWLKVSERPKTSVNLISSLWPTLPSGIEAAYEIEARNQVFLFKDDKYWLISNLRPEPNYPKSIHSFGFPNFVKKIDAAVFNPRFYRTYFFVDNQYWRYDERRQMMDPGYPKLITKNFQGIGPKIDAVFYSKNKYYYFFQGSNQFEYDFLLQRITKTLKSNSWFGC
Sequence of Histone deacetylase 1 (Homo sapiens) (Q13547 whole entry): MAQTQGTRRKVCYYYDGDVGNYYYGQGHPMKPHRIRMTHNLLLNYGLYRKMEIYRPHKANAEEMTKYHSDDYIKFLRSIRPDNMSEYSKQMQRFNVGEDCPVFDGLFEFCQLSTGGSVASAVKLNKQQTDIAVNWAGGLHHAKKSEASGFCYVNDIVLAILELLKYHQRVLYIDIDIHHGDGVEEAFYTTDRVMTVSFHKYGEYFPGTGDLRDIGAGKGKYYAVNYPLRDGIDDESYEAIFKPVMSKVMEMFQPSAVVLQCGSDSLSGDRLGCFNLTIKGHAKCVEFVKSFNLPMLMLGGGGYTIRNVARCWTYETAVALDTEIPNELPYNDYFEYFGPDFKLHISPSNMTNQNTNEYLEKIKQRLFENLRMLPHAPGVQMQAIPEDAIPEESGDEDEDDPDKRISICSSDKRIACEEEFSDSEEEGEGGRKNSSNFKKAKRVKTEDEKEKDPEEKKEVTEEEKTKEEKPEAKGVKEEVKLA
Sequence of Metallo-beta-lactamase type 2 (P52699 whole entry): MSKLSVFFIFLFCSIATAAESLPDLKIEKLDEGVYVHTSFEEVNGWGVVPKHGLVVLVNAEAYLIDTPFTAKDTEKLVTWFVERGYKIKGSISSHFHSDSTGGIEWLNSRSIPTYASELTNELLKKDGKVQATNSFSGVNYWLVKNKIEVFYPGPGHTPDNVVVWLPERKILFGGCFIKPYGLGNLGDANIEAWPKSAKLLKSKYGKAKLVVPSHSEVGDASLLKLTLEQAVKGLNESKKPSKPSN

**Q.** With `Nc1cccc(-c2cc(C(=O)O)nc(C(=O)O)c2)c1` as the compound, how does the pIC50 [1] read?
**A.** The pIC50 was 7.10.

**Q.** And the inhibition [2]?
**A.** Its inhibition is “inactive”.

**Q.** What about the inhibition [3] of the same compound?
**A.** The inhibition was “inactive”.

**Q.** What about the inhibition [4] of the same compound?
**A.** Its inhibition is under 50%.

**Q.** What about the inhibition [5] of the same compound?
**A.** Its inhibition is under 50%.

**Q.** What about the Selectivity ratio [6] of the same compound?
**A.** The Selectivity ratio was 100 to 1000.

**Q.** And the Activity [7]?
**A.** The Activity was 50%.

**Q.** What about the MIC (Escherichia coli [8]) of the same compound?
**A.** The MIC was 1 µg/mL.

**Q.** And the MIC (Escherichia coli [9])?
**A.** Its MIC is 0.5 µg/mL.

**Q.** And the MIC (Escherichia coli [10])?
**A.** Its MIC is 0.5 µg/mL.

**Q.** And the Activity (Escherichia coli [11])?
**A.** The Activity was “Non-Toxic”.

**Q.** And the Activity (Escherichia coli [12])?
**A.** The Activity was “Non-Toxic”.

**Q.** What about the Activity (Escherichia coli [13]) of the same compound?
**A.** Its Activity is “Non-Toxic”.

**Q.** What about the Activity (Escherichia coli [14]) of the same compound?
**A.** Its Activity is “Non-Toxic”.

**Q.** And the Activity (Klebsiella pneumoniae [15])?
**A.** The Activity was “Non-Toxic”.

**Q.** What about the Activity (Klebsiella pneumoniae [16]) of the same compound?
**A.** Its Activity is “Non-Toxic”.

**Q.** And the Activity (Klebsiella pneumoniae [17])?
**A.** The Activity was “Non-Toxic”.

**Q.** And the Activity (Klebsiella pneumoniae [18])?
**A.** Its Activity is “Non-Toxic”.

**Q.** And the Activity (HEK293)?
**A.** Its Activity is “Non-Toxic”.

**Q.** What about the Selectivity ratio [19] of the same compound?
**A.** The Selectivity ratio was 500 to 1000.

**Q.** What about the pIC50 [20] of the same compound?
**A.** The pIC50 was 6.62.

**Q.** And the pIC50 (Beta-lactamase VIM-2)?
**A.** Its pIC50 is 6.68.
